For 6 compounds, IC50 results are on record in ChEMBL document CHEMBL2311274, “Triazole-based inhibitors of geranylgeranyltransferase II” (Bioorg Med Chem Lett, 2013).

Target in the first experiment: not listed separately
The experiment in a line: Inhibition of recombinant GGTase 2 (unknown origin) by scintillation counting in presence of [3H]GGPP. Also on record: species or system Homo sapiens. Summed up:
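Recombinant GGTase II reaction containing radiolabeled GGPP as prenyl donor, a Rab protein as acceptor substrate, and REP. IC50 obtained from inhibition of transfer.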
One may read the IC50 as the concentration that inhibits the measured activity by half. With `O=P(O)(O)C(Cc1cn(Cc2ccc3ccccc3c2)nn1)P(=O)(O)O`, the 50% inhibitory concentration (IC50) is over 2000 µM. The same measure, in the same setting: next, `O=P(O)(O)C(Cc1cn(Cc2ccccc2)nn1)P(=O)(O)O`: 2000 µM. The same measure, in the same setting: the same measure for `CC(C)=CCC/C(C)=C/CC/C(C)=C/CCC(C)=CCn1cc(CC(P(=O)(O)O)P(=O)(O)O)nn1` (mixture of isomers): 100 µM; for `CC(C)=CCC/C(C)=C/CCC(C)=CCn1cc(CC(P(=O)(O)O)P(=O)(O)O)nn1` (mixture of isomers): 650 µM; for `CC(C)=CCCC(C)=CCn1cc(CC(P(=O)(O)O)P(=O)(O)O)nn1` (mixture of isomers): over 2000 µM.

As for `O=P(O)(O)C(O)(Cc1cccnc1)P(=O)(O)O` [RISEDRONIC ACID], the IC50 is over 1000 µM.

A further experiment relates to RPMI-8226. The experiment in a line: Cytotoxicity against human multiple myeloma RPMI8226 measured after 24 to 48 hrs by MTT assay. The format is functional, cell-based. (Tetrazolium assays rely on reduction of a dye to a coloured formazan, in cell work by metabolically active cells.)
`O=P(O)(O)C(Cc1cn(Cc2ccc3ccccc3c2)nn1)P(=O)(O)O` came in with an IC50 of over 1000 µM. The same measure, in the same setting: the same measure for `O=P(O)(O)C(Cc1cn(Cc2ccccc2)nn1)P(=O)(O)O`: over 1000 µM. Same read-out and setting: the same measure for `CC(C)=CCC/C(C)=C/CC/C(C)=C/CCC(C)=CCn1cc(CC(P(=O)(O)O)P(=O)(O)O)nn1` (mixture of isomers): 1000 µM. Same read-out and setting: the same measure for `CC(C)=CCC/C(C)=C/CCC(C)=CCn1cc(CC(P(=O)(O)O)P(=O)(O)O)nn1` (mixture of isomers): 900 µM; for `CC(C)=CCCC(C)=CCn1cc(CC(P(=O)(O)O)P(=O)(O)O)nn1` (mixture of isomers): over 1000 µM.
